Shown are actives, neighbours in structure and some others; about 1.6% of the full set was active somewhere.
NR2E3 ag-1 – inhibitors of NR2E3-RetCOR corepressor binding, primary screen, NR2E3 agonist project, biochemical, TR-FRET, GST-NR2E3, biotin-RetCOR. 1536-well. inhibition of corepressor binding, % at 4.78 µM. actives 0.12% (n = 320,000);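 active = percent inhibition above the cutoff of mean plus 3 SD of all tested compounds, set per screening campaign, cut at about 20% in these data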
Target sequence (Q9Y5X4 whole entry, looked up): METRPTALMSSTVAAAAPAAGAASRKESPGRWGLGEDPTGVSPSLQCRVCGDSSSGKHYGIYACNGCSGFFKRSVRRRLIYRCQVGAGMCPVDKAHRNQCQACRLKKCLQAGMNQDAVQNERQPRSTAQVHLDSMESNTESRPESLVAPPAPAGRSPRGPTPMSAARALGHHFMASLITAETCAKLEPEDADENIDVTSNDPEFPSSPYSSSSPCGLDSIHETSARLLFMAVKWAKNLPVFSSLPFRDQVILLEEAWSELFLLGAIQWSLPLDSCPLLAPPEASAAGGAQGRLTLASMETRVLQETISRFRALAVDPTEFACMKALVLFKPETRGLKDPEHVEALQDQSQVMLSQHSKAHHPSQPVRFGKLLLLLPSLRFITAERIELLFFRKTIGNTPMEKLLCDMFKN
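Material: NR2E3–RetCOR corepressor complex | Quantity: 1.35 nM GST-tagged NR2E3 final | Schedule: 5 h at 4 °C | Replication: Singlicate compound wells | Reagent: RetCOR corepressor, biotinylated, 7 nM | Controls: Biotin wells as high control, 0.6% DMSO wells as low control | Signal: TR-FRET, Eu(K)-anti-GST donor, streptavidin-D2 acceptor, ex 340, em 617/671 nm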
NR1D1 modulator – modulators of Rev-erb alpha DNA binding, primary screen, biochemical, FITC-DNA, fluorescence polarization, uHTS. Nuclear receptor subfamily 1 group D member 1 (Homo sapiens), P20393. Rev-erbα–FITC-DNA binding, 90 min. activity, % at 10 µM. actives 0.79% (n = 370,000);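 active = activity above about 14%, limit read from the data; passing the limit was not always enough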
NR2E3 ag-2 – NR2E3 agonists in two-hybrid cells, primary screen, cell-based, luminescence, CHO-S, Gal4-NCOR/VP16-NR2E3. luciferase. inhibition of corepressor binding, % at 3.98 µM. actives 0.35% (n = 360,000). AID 602229, 2012;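 active = inhibition above the mean of all tested compounds plus 3 SD, cut at about 70% in these data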;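 note: higher means lower luciferase signal from less NR2E3 corepressor binding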
VLA-4 inh – inhibition in human VLA-4 binding assay, primary screen, VLA-4 allosteric modulator project, MLPCN library, flow cytometry, VLA-4 expressing cells | inhibition, % (about 7 µM as worked out from the volumes in the protocol) | ligand binding flow cytometry | Integrin alpha-4 (Homo sapiens), P13612 | actives 0.2% (n = 330,000); in the data active = inhibition above about 50%
PG9 Ab binder – binders of HIV-1 gp120 antibody PG9, primary screen, biochemical, TR-FRET | actives 0.43% (n = 360,000) | TR-FRET gp120-PG9 antibody binding | AID 624416, 2012 | HIV-1 gp120 / PG9 antibody interaction | inhibition, % at 6.7 µM; in the data active = inhibition above about 8.5%
PG9 binder conf – binders of anti-gp120 antibody PG9, confirmation, biochemical, TR-FRET; shares compounds with PG9 Ab binder; actives 90% (n = 1,500); TR-FRET PG9 antibody binding; inhibition, % at 6.7 µM; in the data active = inhibition above about 9%
PGV04 counter – binders of control antibody PGV04, counter-screen for PG9 antibody binder project, biochemical, TR-FRET, distinct HIV envelope site. shares compounds with PG9 Ab binder. TR-FRET PGV04 antibody-gp120 binding. inhibition, % at 6.7 µM. actives 95% (n = 1,500); in the data active = inhibition above about 9.5%
Hits are given with their value.

CC(=O)c1cc(-c2ccccc2)n(CC(=O)NCc2cccs2)c1C was read as NR2E3 ag-1 inactive, NR1D1 modulator inactive, NR2E3 ag-2 inactive, VLA-4 inh inactive, PG9 Ab binder 12.3, PG9 binder conf 14.5 and PGV04 counter 22.2.
For C=CCN=C1NC(c2cccc(Cl)c2)C(C(=O)OC)=C(C)N1Cc1ccc(C(F)(F)F)cc1 (stereo not drawn) the results were NR1D1 modulator inactive and PG9 Ab binder inactive.
Cn1ccc2c(N3c4ccccc4CCc4ccccc43)cc3c(c21)C1CCC3C1 (stereo not drawn) was read as NR1D1 modulator inactive, NR2E3 ag-2 inactive and PG9 Ab binder inactive.
For CCc1nnc(NC(=O)CN2C(=O)NC3(CC(C)CC(C)(C)C3)C2=O)s1 (stereo not drawn) the results were NR2E3 ag-1 inactive, NR1D1 modulator inactive, NR2E3 ag-2 inactive, VLA-4 inh inactive and PG9 Ab binder inactive.
`CCc1cccc(CC)c1NC(=O)C1SC(=Nc2ccccc2C)C(c2nc3ccccc3s2)=C1N` (stereo not drawn) gave NR2E3 ag-1 inactive, NR1D1 modulator inactive, NR2E3 ag-2 inactive, VLA-4 inh inactive, PG9 Ab binder 9.2, PG9 binder conf 9.5 and PGV04 counter 12.7.
Screening CNC(=O)NC(=O)CSc1nc(-c2cccs2)c(C#N)c(=O)[nH]1 returned NR1D1 modulator inactive, NR2E3 ag-2 inactive, PG9 Ab binder 57.8, PG9 binder conf 57.8 and PGV04 counter 69.5.
CCSc1nc(-c2ccccc2)c(C#N)c(=O)[nH]1 was read as NR2E3 ag-1 inactive, NR1D1 modulator inactive, NR2E3 ag-2 inactive, VLA-4 inh inactive, PG9 Ab binder 9.5, PG9 binder conf 14.6 and PGV04 counter 21.4.
CCOC(=O)Nc1nc(C)c(C(=O)c2ccc(Cl)cc2)s1 was read as NR2E3 ag-1 inactive, NR1D1 modulator inactive, NR2E3 ag-2 inactive, VLA-4 inh inactive, PG9 Ab binder 10.2, PG9 binder conf 16.6 and PGV04 counter 32.9.
CCc1ccccc1NS(=O)(=O)c1ccc2[nH]cc(C(=O)NC3CCCC3)c(=O)c2c1 was read as NR2E3 ag-1 inactive, NR1D1 modulator inactive, NR2E3 ag-2 inactive, VLA-4 inh inactive, PG9 Ab binder 11.6, PG9 binder conf 18.6 and PGV04 counter 19.6.
For CC(=O)C(C(C)=O)c1c(Cl)c(O)c(O)c2c(C(=O)c3ccccc3)coc12 the results were NR2E3 ag-1 inactive, NR1D1 modulator inactive, NR2E3 ag-2 inactive, VLA-4 inh inactive, PG9 Ab binder 11.6, PG9 binder conf 18.1 and PGV04 counter 20.3.
Screening CCn1c2ccccc2c2cc(CN3CCN(S(=O)(=O)Cc4ccccc4)CC3)ccc21 returned NR2E3 ag-1 inactive, NR1D1 modulator inactive, NR2E3 ag-2 inactive, VLA-4 inh inactive, PG9 Ab binder 14.5, PG9 binder conf 16.2 and PGV04 counter 26.2.
COc1cc(-c2c(C(=O)c3ccccc3)[nH]c(N)c2C(N)=O)ccc1O was read as NR1D1 modulator inactive.
For Cc1cc2cc(CNC(=O)Cc3ccc([N+](=O)[O-])cc3)ccc2n1C the results were NR2E3 ag-1 inactive, NR1D1 modulator inactive, NR2E3 ag-2 inactive, VLA-4 inh inactive, PG9 Ab binder 10.5, PG9 binder conf 13.1 and PGV04 counter 20.8.
For Cc1ccc(C)c(NC(=O)C2CCCN(S(=O)(=O)c3ccc4[nH]c(=O)ccc4c3)C2)c1 (stereo not drawn) the results were NR2E3 ag-1 inactive, NR1D1 modulator inactive, NR2E3 ag-2 inactive, VLA-4 inh inactive, PG9 Ab binder 15.9, PG9 binder conf 12.7 and PGV04 counter 20.6.
For CN(Cc1ccccc1)C(=O)COC(=O)C12CC3CC(CC(Br)(C3)C1)C2 the results were NR1D1 modulator inactive, NR2E3 ag-2 inactive, VLA-4 inh inactive and PG9 Ab binder inactive.
`COC(=O)CCCn1cc(CN2CC=CS2(=O)=O)nn1` gave NR1D1 modulator inactive.
Screening Cc1cccc(-n2c(-c3ccco3)n[nH]c2=S)c1 returned NR2E3 ag-1 inactive, NR1D1 modulator inactive, NR2E3 ag-2 inactive, VLA-4 inh inactive, PG9 Ab binder 13.6, PG9 binder conf 17.0 and PGV04 counter 19.5.
CN(CC(=O)Nc1cccc(F)c1)C(=O)c1cc(=O)[nH]c2ccccc12 was read as NR2E3 ag-1 inactive, NR1D1 modulator inactive, NR2E3 ag-2 inactive, VLA-4 inh inactive and PG9 Ab binder inactive.
Cc1c(C(=O)Nc2ccncc2)sc2nc(-c3ccccc3)cn12 was read as NR2E3 ag-1 inactive, NR1D1 modulator inactive, NR2E3 ag-2 inactive, VLA-4 inh inactive and PG9 Ab binder inactive.
`Cc1cccc(-c2cccc3c4c([nH]c23)[C@@H]2C[C@H](N(C)C(=O)Nc3ccccc3)[C@H]([C@H](C)O)C(=O)N2CC4)c1` gave NR1D1 modulator inactive.
Screening O=C1CC(c2ccc(F)cc2)Cc2nc(NCc3ccco3)ncc21 (stereo not drawn) returned NR2E3 ag-1 inactive, NR1D1 modulator inactive, NR2E3 ag-2 inactive, VLA-4 inh inactive, PG9 Ab binder 9.4, PG9 binder conf 17.7 and PGV04 counter 22.7.
For CCCCCCCCN1C(=O)[C@@H](CC(=O)NCCCOC)C[C@@]2(C(=O)OC)C1=C[C@H](COCc1ccccc1)O[C@@H]2C the results were NR1D1 modulator inactive.
`O=C(Nc1ccc(F)cc1)C1CCCN(S(=O)(=O)c2ccc3[nH]c(=O)ccc3c2)C1` (stereo not drawn) gave NR2E3 ag-1 inactive, NR1D1 modulator inactive, NR2E3 ag-2 inactive, VLA-4 inh inactive, PG9 Ab binder 11.4, PG9 binder conf 18.5 and PGV04 counter 28.8.
For COc1cc(C)c(Br)cc1S(=O)(=O)NCc1ccccc1 the results were NR2E3 ag-1 inactive, NR1D1 modulator inactive, NR2E3 ag-2 inactive, VLA-4 inh inactive and PG9 Ab binder inactive.
COC(=O)C1=C[C@@H]([C@@H](C)[C@H](OC)c2ccccc2Br)[C@@H]2OCCC[C@H]12 was read as NR1D1 modulator inactive.
For CSc1nc(-c2cccs2)c(C#N)c(=O)[nH]1 the results were NR2E3 ag-1 inactive, NR1D1 modulator inactive, NR2E3 ag-2 inactive, VLA-4 inh inactive, PG9 Ab binder 49.0, PG9 binder conf 54.9 and PGV04 counter 68.1.
For O=C1NCCOc2ccccc21 the results were NR1D1 modulator inactive and PG9 Ab binder inactive.
For Cc1ccc2sc(NNC(=O)C3=COCCO3)nc2c1C the results were NR2E3 ag-1 inactive, NR1D1 modulator inactive, NR2E3 ag-2 inactive, VLA-4 inh inactive and PG9 Ab binder inactive.

From PubChem
